Compound activity as filed in PubChem BioAssay.
In the library only some 6.1% were active in any assay of this set; here they are far more common.
RAM inhibit: yeast RAM network inhibition | S. cerevisiae dse1pr::URA3 reporter, 5-FOA growth OD615, 2 d; analog-sensitive cbk1-as2 kinase mutant strain | inhibition, % at 50 µM | actives 1.8% (n = 190,000);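 active = inhibition above a set limit, 3 SD over mean compound inhibition, cut at about 8.4% in these data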;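 also: 0% = DMSO-only wells with no growth and 100% = 10 µM 1-NA-PP1 full growth; inhibition rescues growth on 5-FOA so higher OD means more RAM inhibition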
hDAT+cocaine: human DAT dopamine uptake with cocaine, either direction; AID 449768; LLC-PK1 hDAT cells, [14C]-dopamine uptake with cocaine IC80; actives deviate in either direction; B-score at 10 µM; Q01959; actives 1.3% (n = 110,000);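 active = Z score or B-score, a plate-position-corrected score, falls beyond the plate's 99.7% confidence bounds, in either direction; inactive = both scores lie inside the 99.7% bounds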;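 also: scored against the spread of the other compound wells on the same plate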
Target sequence (Q01959 whole entry, looked up): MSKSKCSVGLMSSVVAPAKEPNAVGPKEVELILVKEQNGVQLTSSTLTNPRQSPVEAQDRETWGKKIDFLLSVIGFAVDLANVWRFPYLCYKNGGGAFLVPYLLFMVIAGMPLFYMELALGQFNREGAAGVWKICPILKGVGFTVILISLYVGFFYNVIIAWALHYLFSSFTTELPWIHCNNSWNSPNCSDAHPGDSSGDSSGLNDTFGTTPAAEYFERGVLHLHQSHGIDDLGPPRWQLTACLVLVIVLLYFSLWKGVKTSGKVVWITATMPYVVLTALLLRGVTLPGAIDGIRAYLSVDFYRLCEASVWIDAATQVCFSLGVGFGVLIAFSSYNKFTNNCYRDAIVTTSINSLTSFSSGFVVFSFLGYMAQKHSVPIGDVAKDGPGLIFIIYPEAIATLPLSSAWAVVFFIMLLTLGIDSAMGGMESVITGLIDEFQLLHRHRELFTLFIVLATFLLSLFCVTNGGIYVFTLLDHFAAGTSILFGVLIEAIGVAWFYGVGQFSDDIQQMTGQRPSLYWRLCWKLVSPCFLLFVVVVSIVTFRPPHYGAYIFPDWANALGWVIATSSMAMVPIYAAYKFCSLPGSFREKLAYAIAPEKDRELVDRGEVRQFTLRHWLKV
BB579 growth dn: yeast BB579 growth reduction in restrictive medium. inhibition, % at 10 µM. S. cerevisiae BB579 growth, OD615, 48 h. actives 0.51% (n = 140,000);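 active = inhibition above a set limit, 3 SD over the mean compound inhibition, cut at about 44% in these data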
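Test system: Saccharomyces cerevisiae DeaD strain BB579, replicative lifespan model yeast | Buffer or medium: Restrictive CSMM-D medium | Doses: One dose, 10 µM compound with 0.25% DMSO | Incubation: 48 h exposure, 30 °C | Detection: Culture absorbance at 615 nm | Control set: Amphotericin B at 10 µg/mL as positive control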
WT yeast gro inh: growth inhibition of WT yeast, mitochondrial fusion screen; mitochondrial fusion phenotypic screen, WT strain; AID 1362; actives 2.1% (n = 190,000); inhibition, % at 10 µM; in the data active = inhibition above about 58%; tested in S. cerevisiae
Measles CPE: protection of cells from measles virus | AID 841 | protection (pct of control), % at 4 µM | actives 1.5% (n = 140,000) | Measles virus-infected cells, CPE protection, absorbance; in the data active = protection mostly above about 24%, no sharp cut-off; inactive = mostly below about 26%
Yeast life ext: yeast lifespan extension | inhibition of the nicotinamide effect, % at 10 µM | S. cerevisiae growth with nicotinamide, OD615; deaD strain in restrictive glucose medium | actives 0.68% (n = 130,000);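 active = inhibition above a set limit, placed 3 SD over the median of all compounds, cut at about 26% in these data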;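 also: 0% = nicotinamide-treated wells and 100% = cells grown without nicotinamide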
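Test system: DeaD-strain S. cerevisiae / Buffer or medium: restrictive glucose medium / Also added: nicotinamide 1.5 mM / Doses: one concentration, 10 µM, DMSO 0.25% / Schedule: 48 h at 30 °C / Signal: OD615 measurement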
* hit, by the source's call; / = no result given.

SMILES	RAM inhibit	hDAT+cocaine	BB579 growth dn	WT yeast gro inh	Measles CPE	Yeast life ext
Cc1cc(C)c(C)c(OC(=O)c2sc(Cl)nc2C)c1	0.4	/	-16.0	8.2	8.8	-5.5
O=C1CCC([N+](=O)[O-])C(c2cccc3ccccc23)N1 (stereo not given)	0.0	/	/	0.8	/	/
COc1cccc(NC(=S)N/N=C2/CCCCc3ccccc32)c1	5.5	/	23.4	65.4*	3.8	-5.2
O=C1c2ccccc2N2C(=O)c3ccccc3[C@H]2N1c1ccccc1	2.1	-2.66*	-85.0	17.5	2.6	-13.4
CCCCn1c(-c2csc3c2CCCC3)n[nH]c1=S	-0.8	0.935	-24.8	20.4	8.9	16.3
CCOC(=O)C1CCN(C(=O)C2CCN(c3nc4ccc(OC)cc4s3)CC2)CC1	-1.3	-8.15*	12.3	-1.5	20.4	-11.4
O=C(O)Cc1ccc2sc(-c3ccccc3)nc2c1	-0.1	/	48.6*	39.6	14.6	-8.6
Cc1ccc2[nH]c(=O)c(CN(CC3COCCO3)C(=O)Nc3ccccc3F)cc2c1 (stereo not given)	-0.9	/	/	-4.8	/	/
CCOc1nc(-c2ccccc2)ccc1-c1noc(-c2cccs2)n1	10.5*	1.44	-2.5	-9.3	3.9	0.2
O=C(C1CC1c1ccccc1)N1CCN(c2cccc(Cl)c2)CC1 (stereo not given)	9.5*	1.97	-80.2	76.7*	1.7	-8.7
CCc1ccc(NC(=O)CSc2nc3ccccc3c(=O)n2CCCN2CCC(C)CC2)cc1	1.5	/	/	79.1*	/	/
Cc1ccc(-c2nc(NC(=O)CSc3nnc4scc(-c5ccccc5)n34)ns2)cc1	/	2.55*	/	7.3	/	/
CCOc1ccc(C(=O)Nc2sc3c(c2C(=O)OC)CC(C)(C)NC3(C)C)cc1	-0.6	/	/	25.7	/	/
C=C1CCN([C@@H](CC(C)C)C(=O)O)S(=O)(=O)c2ccccc21	/	-0.462	/	/	/	/
Cc1nn(C)cc1CN(C)C(=O)CCc1nnc(CCC2CCCCC2)o1	0.6	/	/	2.5	/	/
COc1ccccc1C(=O)Nc1nnc(-c2ccc3c(c2)CCCC3)o1	2.1	1.2	-34.9	60.0*	3.2	-9.9
Cc1cc(C(=O)COC(=O)c2ccc(O)cc2)c(C)n1Cc1ccco1	6.2	/	-69.0	-9.1	16.5	21.4
O=C(CCN1CCc2ccccc2C(c2ccccc2)C1)c1ccc2c(c1)OCCO2 (stereo not given)	-2.2	-0.679	3.6	0.1	40.9*	0.9
N#CCCn1cc(C(=O)N2CCCCC2)c(-c2cccc([N+](=O)[O-])c2)n1	-0.8	/	/	-0.2	/	/
Cc1ccccc1Nc1c(N)c(=O)oc2ccccc12	2.6	-7.69*	-53.5	-7.0	11.5	-12.6
Cc1cc(NC(=O)CSc2cc(Cl)ccc2Cl)n(-c2ccccc2)n1	2.6	/	1.9	31.4	6.2	8.8
C=CCn1c(SCC(=O)Nc2ccc3c(c2)CCC3)nnc1-c1cccs1	4.1	0.977	-47.5	70.0*	2.7	-6.6
O=C1/C(=C/Nc2ccc3c(c2)OCO3)CCc2ccccc21	-0.2	-0.00773	-26.4	62.5*	16.3	-19.0
O=C(CSc1nc2ccccc2o1)Nc1ccccc1N1CCOCC1	1.8	-1.16	-36.4	34.4	47.6*	-13.1
COc1ccc(/C=C/C(=O)c2ccc3c4c(cccc24)CC3)cc1OC	7.8	/	-21.4	16.5	10.8	-4.0
SMILES	RAM inhibit	hDAT+cocaine	BB579 growth dn	WT yeast gro inh	Measles CPE	Yeast life ext
NS(=O)(=O)c1cccc(NC(=S)NC(=O)C23CC4CC(CC(C4)C2)C3)c1	4.6	/	-39.0	4.7	44.3*	-2.5
COc1cccc(NC(=O)NC2CCCc3ccccc32)c1 (stereo not given)	8.8*	/	/	3.4	/	/
CCCCn1c(-c2csc3c2CCC(C)C3)n[nH]c1=S (stereo not given)	0.9	1.04	-0.3	75.8*	/	-12.1
Cc1ccccc1C(=O)NN1C(=O)CSC1=S	0.5	/	-15.7	-5.4	29.7	13.9
COc1ccccc1CNS(=O)(=O)N(C)C	0.2	/	/	5.6	/	/
CCC(=O)Oc1c(S(=O)(=O)c2ccc(C)cc2)c(C)nn1C(C)(C)C	1.5	0.644	-28.6	7.2	5.4	0.5
O=C(Nc1ccc(N2C(=O)C3C4C=CC(C4)C3C2=O)cc1Cl)c1cccs1 (stereo not given)	9.8*	/	/	5.7	/	/
COCCN1Cc2cc3cc(C)ccc3nc2SC1=Nc1cccc(OC)c1	0.1	/	/	34.1	/	/
O=C(c1ccccc1)c1cccc(NC(=O)c2ccc(Br)o2)c1	7.0	-9.72*	-30.9	30.8	26.0	-17.9
C/C(CCc1oc2ccc(Br)cc2c1-c1ccc(C)o1)=N/O	11.4*	/	-55.3	53.2	10.1	1.4
O=C(CCCSc1nnnn1-c1ccccc1)c1ccc(F)cc1	6.8	-0.0843	7.5	12.9	5.0	-17.8
CCCOc1ccc(N2C(=O)CC(N3CCN(CCN=CC4C(=O)CC(C)(C)CC4=O)CC3)C2=O)cc1 (stereo not given)	0.2	/	/	-2.3	/	/
Cc1nn(Cc2ccc(C(=O)N3c4ccc(F)cc4CCC3C)o2)c(C)c1Br (stereo not given)	5.6	3.33*	-48.7	43.9	13.2	-5.2
CCOc1cc(C(=O)N(C)Cc2cc3ccccc3[nH]c2=O)cc(OCC)c1OCC	8.8*	-0.38	-10.4	77.8*	64.0*	-9.5
Cc1oc2c(c1C(=O)c1ccc(Cl)cc1)C(=O)C(=O)c1ccccc1-2	2.1	/	5.2	79.9*	0.4	1.4
COc1ccc(O)c(-c2cc(C(F)(F)C(F)F)nc(-c3ccccc3)n2)c1	9.1*	0.298	-16.8	-1.5	11.7	-0.9
Cc1nc(-c2ccc3c(c2)OCO3)cs1	2.2	-0.325	-11.8	5.6	17.1	-9.7
c1ccc(Cn2c(SCc3cn4cccnc4n3)nnc2-c2ccco2)cc1	0.0	-0.56	-26.2	75.9*	1.2	-3.8
Fc1ccc(C2=Nn3c(nnc3-c3n[nH]c4c3CCC4)SC2)cc1	1.5	1.1	-55.8	11.2	36.2*	-8.2
O=C(CCCC(=O)N(CC(=O)NC1CCCCC1)Cc1ccc2c(c1)OCO2)Nc1ccccn1	2.0	0.744	-26.5	17.9	9.2	28.2*
CN(Cc1cccs1)c1nc(-c2cccnc2)nc2ccccc12	0.6	/	/	64.3*	/	/
COc1ccc(C(=O)/C=C/c2ccc(OC3CSC3)cc2)cc1OC	8.6*	/	-19.4	26.3	2.6	-6.7
CSC1=NC(C)(C)C=C(/C=C/c2ccc(Cl)cc2Cl)N1	-0.4	/	/	68.0*	/	/
